Measured values: PMC6096382 (Theranostics, 2018)

System: human sural nerve
Type: binding
Details: topical 100 µM on human nerve sections from multiple patients
How it was run: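 Human peripheral nerve from nerve-resection patients, cut as 10 µm unfixed sections, humidified 30 min. Test compound in 0.5X HBSS applied topically and incubated 30 min in a humidified chamber. Carboxyfluorescein served as the free-dye control. Sections were washed twice with 0.5X HBSS and once with PBS, then coverslipped and imaged at once on a dissecting scope or confocal (488 nm excitation, 515/25 nm emission, 10x air objective).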

binding of free dye control to human nerve: only weak non-specific binding
Substance: carboxyfluorescein
